Laboratory results published in ChEMBL document CHEMBL1124774, “Synthesis and biological activity of some derivatives of rifamycin P” (1990).
Values after ≈ are worked out from the molar mass of the structure shown.

How the values were obtained:
[1] = test system: Mycobacterium kansasii; assay: In vitro activity compound against slowly growing Mycobacterium kansasii 1298; format: functional
Outline: (§1)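 Medium was Middlebrook 7H10 agar with 2% glycerol and 10% OADC. Organisms from Loevenstein-Jensen slants were grown in 7H9 broth with 0.5% Tween and 10% OADC, adjusted to McFarland no. 1, and spotted with a multipoint inoculator. Sealed plates were incubated at 22, 30 or 37 °C for 4-20 days depending on strain.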

[2] = test system: Staphylococcus aureus; assay: In vitro antibacterial activity of compound against Staphylococcus aureus Tour L 165; format: functional
Outline: (§2)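 Twofold microdilution MIC in Iso-Sensitest broth over 128-0.0001 µg/mL. Inoculum was 10^4 cfu/mL, with incubation at 37 °C for 18-24 h.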

[3] = test system: Mycobacterium scrofulaceum; assay: In vitro activity of compound against slowly growing Mycobacterium scrofulaceum 1297; format: functional; outline: as §1
[4] = test system: Mycolicibacterium fortuitum; assay: In vitro activity compound against rapidly growing Mycobacterium fortuitum 1440; format: functional; outline: as §1
[5] = test system: Mycobacterium avium; assay: Minimum inhibitory concentration of compound against 20 Mycobacterium avium complex (MAC) clinical isolates
[6] = test system: Mycolicibacterium phlei; assay: In vitro activity of compound against rapidly growing Mycobacterium phlei 141; format: functional; outline: as §1
[7] = test system: Streptococcus pyogenes; assay: Minimum inhibitory concentration of compound against Streptococcus pyogenus septicemia in the mouse; format: functional
[8] = test system: Mycobacterium kansasii; assay: In vitro activity compound against slowly growing Mycobacterium kansasii 1291; format: functional; outline: as §1
[9] = test system: Mycolicibacterium fortuitum; assay: In vitro activity of compound against rapidly growing Mycobacterium fortuitum 1287; format: functional; outline: as §1
[10] = test system: Mycolicibacterium flavescens; assay: In vitro activity of compound against rapidly growing Mycobacterium flavescens 1284; format: functional; outline: as §1
[11] = test system: Mycobacterium xenopi; assay: In vitro activity of compound against slowly growing Mycobacterium xenopi 554; format: functional; outline: as §1
[12] = test system: Escherichia coli; assay: In vitro antibacterial activity of compound against Escherichia coli SKF 12140; format: functional
[13] = test system: Mycobacterium xenopi; assay: In vitro activity compound against slowly growing Mycobacterium xenopi 1446; format: functional; outline: as §1
[14] = test system: Mycobacterium kansasii; assay: In vitro activity of compound against slowly growing Mycobacterium kansasii 1299; format: functional; outline: as §1
[15] = test system: Mycobacterium marinum; assay: In vitro activity of compound against slowly growing Mycobacterium marinum 1388; format: functional; outline: as §1
[16] = test system: Mycobacterium marinum; assay: In vitro activity of compound against slowly growing Mycobacterium marinum 1390; format: functional; outline: as §1
[17] = test system: Proteus vulgaris; assay: In vitro antibacterial activity of compound against Proteus vulgaris X19H ATCC 881; format: functional
[18] = test system: Mycolicibacterium phlei; assay: In vitro activity of compound against rapidly growing Mycobacterium phlei 1289; format: functional; outline: as §1
[19] = test system: Mycolicibacterium smegmatis; assay: In vitro activity of compound against rapidly growing Mycobacterium smegmatis 139; format: functional; outline: as §1
[20] = test system: Mycolicibacterium phlei; assay: In vitro activity of compound against rapidly growing Mycobacterium phlei 1283; format: functional; outline: as §1
[21] = test system: Streptococcus pyogenes; assay: Inhibitory concentration of compound against Streptococcus pyogenus septicemia in the mouse, administarted in OS route; format: functional
Outline: (§3)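 Male and female CD1 mice (18-22 g) were infected ip with S. pyogenes C203, with the challenge set so untreated mice died within 48 h. Groups of five received a single treatment immediately after infection. ED50 was calculated from the percentage surviving at each dose on day 10.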

[22] = test system: Mycobacterium avium; assay: 90% inhibition of the 20 Mycobacterium avium complex (MAC) clinical isolates
[23] = test system: Pseudomonas aeruginosa; assay: In vitro antibacterial activity of compound against Pseudomonas aeruginosa ATCC 10145; format: functional; outline: as §2
[24] = test system: Mycobacterium marinum; assay: In vitro activity of compound against slowly growing Mycobacterium marinum 1393; format: functional; outline: as §1
[25] = test system: Mycobacteroides chelonae; assay: In vitro activity of compound against rapidly growing Mycobacterium chelonae 1443
[26] = test system: Mycobacterium marinum; assay: In vitro activity of compound against slowly growing Mycobacterium marinum 1392; format: functional; outline: as §1
[27] = test system: Mycobacterium scrofulaceum; assay: In vitro activity of compound against slowly growing Mycobacterium scrofulaceum 1293; format: functional; outline: as §1
[28] = test system: Mycolicibacterium fortuitum; assay: In vitro activity of compound against rapidly growing Mycobacterium fortuitum 645; format: functional; outline: as §1
[29] = test system: Mycobacterium gordonae; assay: In vitro activity of compound against slowly growing Mycobacterium gordonae 1294; format: functional; outline: as §1
[30] = test system: Enterococcus faecalis; assay: In vitro antibacterial activity of compound against Streptococcus faecalis ATCC 7080.; format: functional; outline: as §2
[31] = test system: Haemophilus influenzae; assay: In vitro antibacterial activity of compound against Haemophilus influenzae ATCC 19418; format: functional
[32] = test system: Mycobacterium marinum; assay: In vitro activity of compound against slowly growing Mycobacterium marinum 1447; format: functional; outline: as §1
[33] = test system: Mycobacterium marinum; assay: In vitro activity of compound against slowly growing Mycobacterium marinum 1394; format: functional; outline: as §1
[34] = test system: Streptococcus pneumoniae; assay: In vitro antibacterial activity of compound against Streptococcus pneumoniae UC 41; format: functional
Outline: (§4)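 Streptococcal MICs were run by twofold microdilution in Todd-Hewitt broth over 128-0.0001 µg/mL. Inoculum was 10^4 cfu/mL, with incubation at 37 °C for 18-24 h.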

[35] = test system: Neisseria gonorrhoeae; assay: In vitro antibacterial activity of compound against Neisseria gonorrhoeae ISM 68/126; format: functional
[36] = test system: Mycolicibacterium fortuitum; assay: In vitro activity of compound against rapidly growing Mycobacterium fortuitum 646; format: functional; outline: as §1
[37] = test system: Streptococcus pyogenes; assay: Inhibitory concentration of compound against Streptococcus pyogenus septicemia in the mouse, administarted in subcutaneous route; format: functional; settings: sc; outline: as §3
[38] = test system: Mycobacterium xenopi; assay: In vitro activity of compound against slowl growingy Mycobacterium xenopi 555; format: functional; outline: as §1
[39] = test system: Mycolicibacterium smegmatis; assay: In vitro activity of compound against rapidly growing Mycobacterium smegmatis 31; format: functional; outline: as §1
[40] = test system: Staphylococcus epidermidis; assay: In vitro antibacterial activity of compound against Staphylococcus epidermidis ATCC 12228; format: functional; outline: as §2
[41] = test system: Mycolicibacterium fortuitum; assay: In vitro activity compound against rapidly growing Mycobacterium fortuitum 1302; format: functional; outline: as §1
[42] = test system: Streptococcus pyogenes; assay: In vitro antibacterial activity of compound against Streptococcus pyogenes C 203 SKF 13400; format: functional; outline: as §4
[43] = test system: Mycobacterium avium; assay: 50% inhibition of the 20 Mycobacterium (MAC) avium complex clinical isolates; format: functional
Outline: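 Agar-dilution MICs, 2-fold dilutions over 128-0.0001 μg/mL, on Middlebrook 7H10 agar with 2% glycerol and 10% OADC. Organisms from Loevenstein-Jensen slants were grown in 7H9 broth with 0.5% Tween and 10% OADC, adjusted to McFarland no. 1, and spotted with a multipoint inoculator. Plates were sealed and incubated at 22, 30 or 37 °C for 4-20 days depending on strain.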

[44] = test system: Mycolicibacterium smegmatis; assay: In vitro activity of compound against rapidly growing Mycobacterium smegmatis 1442; format: functional; outline: as §1
[45] = test system: Mycobacterium gordonae; assay: In vitro activity of compound against slowly growing Mycobacterium gordonae 1441; format: functional; outline: as §1
[46] = test system: Mycolicibacterium fortuitum; assay: In vitro activity of compound against rapidly growing Mycobacterium fortuitum 114; format: functional; outline: as §1
[47] = test system: Mycolicibacterium fortuitum; assay: In vitro activity of compound against rapidly growing Mycobacterium fortuitum 1285; format: functional; outline: as §1
[48] = test system: Mycobacterium scrofulaceum; assay: In vitro activity of compound against slowly growing Mycobacterium scrofulaceum 1292; format: functional; outline: as §1
[49] = test system: Mycobacterium marinum; assay: In vitro activity of compound against slowly growing Mycobacterium marinum 1391; format: functional; outline: as §1
[50] = test system: Mycolicibacterium flavescens; assay: In vitro activity of compound against rapidly growing Mycobacterium flavescens 1286; format: functional; outline: as §1
[51] = test system: Mycolicibacterium fortuitum; assay: In vitro activity of compound against rapidly growing Mycobacterium fortuitum 726; format: functional; outline: as §1
[52] = test system: Mycobacterium scrofulaceum; assay: In vitro activity of compound against slowly growing Mycobacterium scrofulaceum 1301; format: functional; outline: as §1
[53] = test system: Mycolicibacterium fortuitum; assay: In vitro activity of compound against rapidly growing Mycobacterium fortuitum 140; format: functional; outline: as §1
[54] = test system: Mycobacterium xenopi; assay: In vitro activity of compound against slowly growing Mycobacterium xenopi 556; format: functional; outline: as §1
[55] = test system: Klebsiella pneumoniae; assay: In vitro antibacterial activity of compound against Klebsiella pneumoniae ISM; format: functional

CCN(CC)c1nc2c(s1)c1c(O)c3c(O)c(C)c4c(c32)C(=O)C(C)(O/C=C/C(OC)C(C)C(OC(C)=O)C(C)C(O)C(C)C(O)C(C)/C=C/C=C(/C)C(=O)N1)O4 (stereo not given) gave an MIC [1] of 0.25 µg/mL (≈ 0.309 µM), an MIC [2] of 0.125 µg/mL (≈ 0.154 µM) and an MIC [3] of 0.063 µg/mL (≈ 0.0778 µM). For the same compound, the MIC [4] was 16 µg/mL (≈ 19.8 µM), the MIC [5] was 0.5 µg/mL (≈ 0.617 µM) and the MIC [6] was 0.032 µg/mL (≈ 0.0395 µM). For the same compound, the MIC [7] was 0.135 µg/mL (≈ 0.167 µM), the MIC [8] was 2 µg/mL (≈ 2.47 µM) and the MIC [9] was 2 µg/mL (≈ 2.47 µM). It also gave an MIC [10] of 32 µg/mL (≈ 39.5 µM), an MIC [11] of 2 µg/mL (≈ 2.47 µM) and an MIC [12] of 32 µg/mL (≈ 39.5 µM). It also gave an MIC [13] of 4 µg/mL (≈ 4.94 µM), an MIC [14] of 2 µg/mL (≈ 2.47 µM) and an MIC [15] of 2 µg/mL (≈ 2.47 µM). It also gave an MIC [16] of 4 µg/mL (≈ 4.94 µM), an MIC [17] of 32 µg/mL (≈ 39.5 µM) and an MIC [18] of 2 µg/mL (≈ 2.47 µM). It also gave an MIC [19] of 8 µg/mL (≈ 9.88 µM), an MIC [20] of 0.125 µg/mL (≈ 0.154 µM) and an ED50 [21] of 1.23 mg/kg. The MIC90 [22] was 2 µg/mL (≈ 2.47 µM), the MIC [23] was 8 µg/mL (≈ 9.88 µM) and the MIC [24] was 1 µg/mL (≈ 1.23 µM). For the same compound, the MIC [25] was over 128 µg/mL, the MIC [26] was 1 µg/mL (≈ 1.23 µM) and the MIC [27] was 0.125 µg/mL (≈ 0.154 µM). For the same compound, the MIC [28] was 2 µg/mL (≈ 2.47 µM), the MIC [29] was 0.5 µg/mL (≈ 0.617 µM) and the MIC [30] was 2 µg/mL (≈ 2.47 µM). It also gave an MIC [31] of 0.5 µg/mL (≈ 0.617 µM), an MIC [32] of 1 µg/mL (≈ 1.23 µM) and an MIC [33] of 1 µg/mL (≈ 1.23 µM). It also gave an MIC [34] of 0.063 µg/mL (≈ 0.0778 µM), an MIC [35] of 0.5 µg/mL (≈ 0.617 µM) and an MIC [36] of 32 µg/mL (≈ 39.5 µM). It also gave an ED50 [37] of 1.62 mg/kg, an MIC [38] of 4 µg/mL (≈ 4.94 µM) and an MIC [39] of 8 µg/mL (≈ 9.88 µM). It also gave an MIC [40] of 0.063 µg/mL (≈ 0.0778 µM), an MIC [41] of 2 µg/mL (≈ 2.47 µM) and an MIC [42] of 0.125 µg/mL (≈ 0.154 µM). The MIC50 [43] was 2 µg/mL (≈ 2.47 µM), the MIC [44] was 8 µg/mL (≈ 9.88 µM) and the MIC [45] was 2 µg/mL (≈ 2.47 µM). It also gave an MIC [46] of 16 µg/mL (≈ 19.8 µM), an MIC [47] of 16 µg/mL (≈ 19.8 µM) and an MIC [48] of 0.032 µg/mL (≈ 0.0395 µM). It also gave an MIC [49] of 1 µg/mL (≈ 1.23 µM), an MIC [50] of 0.25 µg/mL (≈ 0.309 µM) and an MIC [51] of 32 µg/mL (≈ 39.5 µM). It also gave an MIC [52] of 2 µg/mL (≈ 2.47 µM), an MIC [53] of 16 µg/mL (≈ 19.8 µM) and an MIC [54] of 4 µg/mL (≈ 4.94 µM). The MIC [55] was 32 µg/mL (≈ 39.5 µM).
